The results in this text go back to ChEMBL document CHEMBL3045286, “Citrus limonoids and their semisynthetic derivatives as antifeedant agents against Spodoptera frugiperda larvae. A structure-activity relationship study” (2002).

In this test the test system is Spodoptera frugiperda. The experiment in a line: Antifeedant activity against larvae of Spodoptera frugiperda (fall armyworm) at 100 ppm measured every 30 min for 8 hr by binary choice assay relative to control. The class given is functional. The procedure, abridged:
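Final-stadium larvae aged […], reared on wheatgerm diet, starved 2 h, then held singly in Petri dishes with control and treatment glass-fiber disks (2.1 cm). All disks carried 100 µL of 0.05 M sucrose. Treatment disks received compound in acetone and control disks acetone alone; disks were dried and weighed before and after. Ten larvae per compound. Feeding index = [(C − T)/(C + T)]%, mean ± SEM, Wilcoxon matched-pairs test.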

The structures appear in SMILES notation.

Take `CC1(C)OC(=O)CC[C@]2(C)[C@H]3CC[C@@]4(C)[C@@H](c5ccoc5)OC(=O)[C@H]5O[C@]54[C@]3(C)C(=O)C[C@@H]12` [1,2-DIDEHYDRO-OBACUNONE]: the AFI was 53%.
With `CC(=O)O[C@H]1CC(=O)OC(C)(C)[C@@H]2C[C@@H](O)[C@]3(C)[C@H](CC[C@@]4(C)[C@@H](c5ccoc5)OC(=O)[C@H]5O[C@@]534)[C@@]12C` [7-ALPHA-NOMILOL], the AFI was 46%.
Compound `CC1(C)OC(=O)C=C[C@]2(C)[C@H]3CC[C@@]4(C)[C@@H](c5ccoc5)OC(=O)[C@H]5O[C@]54[C@]3(C)[C@H](O)C[C@@H]12` [7-ALPHA-OBACUNOL] registered an AFI of 53%.
`CC(=O)O[C@@H]1C[C@H]2C(C)(C)OC(=O)C=C[C@]2(C)[C@H]2CC[C@@]3(C)[C@@H](c4ccoc4)OC(=O)[C@H]4O[C@]43[C@@]21C` [7-ALPHA-OBACUNYL ACETATE]: the AFI turned out to be 24%.
For `CC(=O)O[C@H]1CC(=O)OC(C)(C)[C@@H]2C[C@H](O)[C@]3(C)[C@H](CC[C@@]4(C)[C@@H](c5ccoc5)OC(=O)[C@H]5O[C@@]534)[C@@]12C` [7-BETA-NOMILOL] the value was 35%; for `CC(=O)O[C@H]1CC(=O)OC(C)(C)[C@@H]2C[C@H](OC(C)=O)[C@]3(C)[C@H](CC[C@@]4(C)[C@@H](c5ccoc5)OC(=O)[C@H]5O[C@@]534)[C@@]12C` [7-BETA-NOMILYL ACETATE], 46%; for `CC1(C)OC(=O)C=C[C@]2(C)[C@H]3CC[C@@]4(C)[C@@H](c5ccoc5)OC(=O)[C@H]5O[C@]54[C@]3(C)[C@@H](O)C[C@@H]12` [7-BETA-OBACUNOL], 35%.
Take `CC(=O)O[C@H]1C[C@H]2C(C)(C)OC(=O)C=C[C@]2(C)[C@H]2CC[C@@]3(C)[C@@H](c4ccoc4)OC(=O)[C@H]4O[C@]43[C@]12C` [7-BETA-OBACUNYL ACETATE]: the AFI was 26%.
With `CC(=O)O[C@H]1C[C@H]2C(C)(C)O[C@H]3CC(=O)OC[C@]32[C@H]2CC[C@@]3(C)[C@@H](c4ccoc4)OC(=O)[C@H]4O[C@]43[C@]12C` [EPI-LIMONYL ACETATE], the AFI is listed as 26%.
As to `CC1(C)O[C@H]2CC(=O)OC[C@]23[C@H]2CC[C@@]4(C)[C@@H]([C@H]5CCOC5)OC(=O)[C@H]5O[C@]54[C@]2(C)C(=O)C[C@@H]13` [EPI-PERHYDROLIMONIN], the AFI turned out to be 45%.
Consider `CC1(C)O[C@H]2CC(=O)OC[C@]23[C@H]2CC[C@@]4(C)[C@@H](c5ccoc5)OC(=O)[C@H]5O[C@]54[C@]2(C)[C@@H](O)C[C@@H]13` [EPILIMONOL], for which the AFI is on record as 56%.
For `CO/N=C1\C[C@H]2C(C)(C)O[C@H]3CC(=O)OC[C@]32[C@H]2CC[C@@]3(C)[C@@H](c4ccoc4)OC(=O)[C@H]4O[C@]43[C@]12C` [LIMONIN-7-METHOXIME] the value was 76%.
In the case of `CC(=O)O/N=C1\C[C@H]2C(C)(C)O[C@H]3CC(=O)OC[C@]32[C@H]2CC[C@@]3(C)[C@@H](c4ccoc4)OC(=O)[C@H]4O[C@]43[C@]12C` [LIMONIN-7-OXIME ACETATE], the AFI was found to be 45%.
In the case of `CC1(C)O[C@H]2CC(=O)OC[C@]23[C@H]2CC[C@@]4(C)[C@@H](c5ccoc5)OC(=O)[C@H]5O[C@]54[C@]2(C)/C(=N/O)C[C@@H]13` [LIMONIN-7-OXIME] it was 68%; in that of `CC1(C)O[C@H]2CC(=O)OC[C@]23[C@H]2CC[C@@]4(C)[C@H](c5ccoc5)OC(=O)[C@H]5O[C@]54[C@]2(C)C(=O)C[C@@H]13` [LIMONIN], 87%.
For the compound `CC1(C)O[C@H]2CC(=O)OC[C@]23[C@H]2CC[C@@]4(C)[C@@H](c5ccoc5)OC(=O)[C@H]5O[C@]54[C@]2(C)[C@H](O)C[C@@H]13` [LIMONOL], the AFI is reported as 68%.
With `CC(=O)O[C@@H]1C[C@H]2C(C)(C)O[C@H]3CC(=O)OC[C@]32[C@H]2CC[C@@]3(C)[C@@H](c4ccoc4)OC(=O)[C@H]4O[C@]43[C@@]21C` [LIMONYL ACETATE], the AFI is 45%.
Compound `CO/N=C1\C[C@H]2C(C)(C)OC(=O)C[C@H](OC(C)=O)[C@]2(C)[C@H]2CC[C@@]3(C)[C@@H](c4ccoc4)OC(=O)[C@H]4O[C@]43[C@]12C` [NOMILIN-7-METHOXIME] displayed an AFI of 38%.
The compound `CC(=O)O/N=C1\C[C@H]2C(C)(C)OC(=O)C[C@H](OC(C)=O)[C@]2(C)[C@H]2CC[C@@]3(C)[C@@H](c4ccoc4)OC(=O)[C@H]4O[C@]43[C@]12C` [NOMILIN-7-OXIME ACETATE] displayed an AFI of 41%.
The compound `CC(=O)O[C@H]1CC(=O)OC(C)(C)[C@@H]2C/C(=N\O)[C@]3(C)[C@H](CC[C@@]4(C)[C@@H](c5ccoc5)OC(=O)[C@H]5O[C@]543)[C@@]12C` [NOMILIN-7-OXIME] yielded an AFI of 35%.
`CC(=O)O[C@H]1CC(=O)OC(C)(C)[C@@H]2CC(=O)[C@]3(C)[C@H](CC[C@@]4(C)[C@@H](c5ccoc5)OC(=O)[C@H]5O[C@]543)[C@@]12C` [NOMILIN]: the AFI worked out at 56%.
Compound `CO/N=C1\C[C@H]2C(C)(C)OC(=O)C=C[C@]2(C)[C@H]2CC[C@@]3(C)[C@@H](c4ccoc4)OC(=O)[C@H]4O[C@]43[C@]12C` [OBACUNONE-7-METHOXIME] came in with an AFI of 29%.
For `CC(=O)O/N=C1\C[C@H]2C(C)(C)OC(=O)C=C[C@]2(C)[C@H]2CC[C@@]3(C)[C@@H](c4ccoc4)OC(=O)[C@H]4O[C@]43[C@]12C` [OBACUNONE-7-OXIME ACETATE] the value was 21%.
Take `CC1(C)OC(=O)C=C[C@]2(C)[C@H]3CC[C@@]4(C)[C@@H](c5ccoc5)OC(=O)[C@H]5O[C@]54[C@]3(C)/C(=N/O)C[C@@H]12` [OBACUNONE-7-OXIME]: the AFI turned out to be 25%.
In the case of `CC1(C)OC(=O)C=C[C@]2(C)[C@H]3CC[C@@]4(C)[C@H](c5ccoc5)OC(=O)[C@H]5O[C@]54[C@]3(C)C(=O)C[C@@H]12` [OBACUNONE] it was 68%.
In the case of `CC1(C)O[C@H]2CC(=O)OC[C@]23[C@H]2CC[C@@]4(C)[C@@H]([C@@H]5CCOC5)OC(=O)[C@H]5O[C@]54[C@]2(C)C(=O)C[C@@H]13` [PERHYDROLIMONIN], the AFI is reported as 29%.
